Test results from ChEMBL document CHEMBL4715798, “Structure-Based Optimization of Multifunctional Agonists for Opioid and Neuropeptide FF Receptors with Potent Nontolerance Forming Analgesic Activities” (J Med Chem, 2016).
Activity calls are given as the source filed them. The rule behind the calls is not given here. Non-standard residues stand in square brackets, D forms with d. Residues, ends and D or L forms follow the SMILES beside them. NMeY = CN[C@@H](Cc1ccc(O)cc1)C(=O)O; NMeF = CN[C@@H](Cc1ccccc1)C(=O)O

Assays:
[1] = biological target: T1, Delta-type opioid receptor (Homo sapiens, UniProt P41143); experiment: Agonist activity at delta opioid receptor (unknown origin) expressed in HEK293-A cells assessed as reduction in forskolin-induced cAMP accumulation incubated for 30 mins by competition PKA binding assay; format: functional, cell-based
In short: (§1)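 cAMP functional read-out in transfected cells. Log EC50 ± standard error was obtained by nonlinear regression of data from at least three independent experiments run in duplicate.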

[2] = biological target: T2, Neuropeptide FF receptor 2 (Homo sapiens, UniProt Q9Y5X5); experiment: Agonist activity at NPFFR2 (unknown origin) expressed in HEK293-A cells assessed as reduction in forskolin-induced cAMP accumulation incubated for 30 mins by competition PKA binding assay relative to Tyr-D-Ala-Gly-Phe-Gln-Pro-Gln-Arg-Phe-NH2; format: functional, cell-based; in short: as §1
[3] = biological target: Kappa-type opioid receptor (Homo sapiens, UniProt P41145); experiment: Agonist activity at kappa opioid receptor (unknown origin) expressed in HEK293-A cells assessed as reduction in forskolin-induced cAMP accumulation incubated for 30 mins by competition PKA binding assay; format: functional, cell-based; in short: as §1
Mu-type opioid receptor [4] = biological target: T3, Mu-type opioid receptor (Homo sapiens, UniProt P35372); experiment: Agonist activity at mu opioid receptor (unknown origin) expressed in HEK293-A cells assessed as reduction in forskolin-induced cAMP accumulation incubated for 30 mins by competition PKA binding assay relative to Tyr-D-Ala-Gly-Phe-Gln-Pro-Gln-Arg-Phe-NH2; format: functional, cell-based; settings: filed as agonist; in short: as §1
Mus musculus [5] = experiment: Antinociceptive activity in mouse dosed repeated icv injections for 6 days by radiant heat tail-flick test; format: functional; settings: time 6 day
In short: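 Mice received the same icv dose once daily for 6 days in the radiant heat tail-flick test. Tolerance was judged by comparing the antinociceptive response on day 1 with day 6. Values are mean ± SEM.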

[6] = biological target: T2, Neuropeptide FF receptor 2; experiment: Agonist activity at NPFFR2 (unknown origin) expressed in HEK293-A cells assessed as reduction in forskolin-induced cAMP accumulation incubated for 30 mins by competition PKA binding assay; format: functional, cell-based; in short: as §1
Mu-type opioid receptor [7] = biological target: T3, Mu-type opioid receptor; experiment: Agonist activity at mu opioid receptor (unknown origin) expressed in HEK293-A cells assessed as reduction in forskolin-induced cAMP accumulation incubated for 30 mins by competition PKA binding assay; format: functional, cell-based; in short: as §1
[8] = biological target: T4, Neuropeptide FF receptor 1 (Homo sapiens, UniProt Q9GZQ6); experiment: Agonist activity at NPFFR1 (unknown origin) expressed in HEK293-A cells assessed as reduction in forskolin-induced cAMP accumulation incubated for 30 mins by competition PKA binding assay relative to Tyr-D-Ala-Gly-Phe-Gln-Pro-Gln-Arg-Phe-NH2; format: functional, cell-based; settings: filed as agonist; in short: as §1
Mus musculus [9] = experiment: Antinociceptive activity in mouse assessed as development of tolerance dosed repeated icv injections for 6 days by radiant heat tail-flick test; format: functional, organism-based; settings: time 6.0 day
In short: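 Tail-flick test in mice. Peptide was given icv once daily for 6 days at a fixed dose. Antinociceptive responses to the same dose on day 1 and day 6 were compared to judge tolerance. Values are mean ± SEM.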

[10] = biological target: T1, Delta-type opioid receptor; experiment: Agonist activity at delta opioid receptor (unknown origin) expressed in HEK293-A cells assessed as reduction in forskolin-induced cAMP accumulation incubated for 30 mins by competition PKA binding assay relative to Tyr-D-Ala-Gly-Phe-Gln-Pro-Gln-Arg-Phe-NH2; format: functional, cell-based; settings: filed as agonist; in short: as §1
[11] = biological target: T4, Neuropeptide FF receptor 1; experiment: Agonist activity at NPFFR1 (unknown origin) expressed in HEK293-A cells assessed as reduction in forskolin-induced cAMP accumulation incubated for 30 mins by competition PKA binding assay; format: functional, cell-based; in short: as §1
[12] = biological target: T4, Neuropeptide FF receptor 1; experiment: Agonist activity at NPFFR1 (unknown origin) expressed in HEK293-A cells assessed as reduction in forskolin-induced cAMP accumulation at 10 uM incubated for 30 mins by competition PKA binding assay relative to Tyr-D-Ala-Gly-Phe-Gln-Pro-Gln-Arg-Phe-NH2; format: functional, cell-based; in short: as §1
Mus musculus [13] = experiment: Antinociceptive activity in icv dosed mouse assessed as inhibition of phase I flinching behaviors by formalin-induced nociceptive behavioral test; format: functional
Mus musculus [14] = experiment: Antinociceptive activity in icv dosed mouse assessed as inhibition of phase II flinching behaviors by formalin-induced nociceptive behavioral test; format: functional
Mus musculus [15] = species on record: Mus musculus; experiment: Antinociceptive activity in mouse; format: functional
Mus musculus [16] = experiment: Antinociceptive activity in mouse model of CFA-induced chronic inflammatory pain assessed as reduction in tactile hyperalgesia at 3 nmol, icv after 15 to 90 mins; format: functional, organism-based; settings: time 15-90 min
Mus musculus [17] = experiment: Antinociceptive activity in mouse model of CFA-induced chronic inflammatory pain assessed as reduction in tactile hyperalgesia at 3 nmol, icv dosed once daily for 6 days; format: functional, organism-based; settings: time 6.0 day
[18] = biological target: T1, Delta-type opioid receptor; experiment: Agonist activity at delta opioid receptor (unknown origin) expressed in HEK293-A cells assessed as reduction in forskolin-induced cAMP accumulation at 10 uM incubated for 30 mins by competition PKA binding assay relative to Tyr-D-Ala-Gly-Phe-Gln-Pro-Gln-Arg-Phe-NH2; format: functional, cell-based; settings: filed as agonist; in short: as §1

Row | Structure (SMILES) | EC50 [1] [nM] | Emax ([2]; filed as agonist) [%] | EC50 [3] [nM] | Emax (Mu-type opioid receptor [4]) [%] | ED50 (Mus musculus [5]) [nmol] | EC50 ([6]; read-out: EC50) [nM] | EC50 (Mu-type opioid receptor [7]; read-out: EC50) [nM] | Emax [8] [%] | Activity (Mus musculus [9]) | Emax [10] [%] | EC50 ([11]; read-out: EC50) [nM] | also measured
1 | CSCC[C@H](NC(=O)[C@H](Cc1ccccc1)NC(=O)CNC(=O)[C@@H](C)NC(=O)[C@@H](N)Cc1ccc(O)cc1)C(=O)N1CCC[C@H]1C(=O)N[C@@H](CCC(N)=O)C(=O)N[C@@H](CCCNC(=N)N)C(=O)N[C@@H](Cc1ccccc1)C(N)=O (H-Y[dA]GFMPQRF-NH2) | 38.8 | 58.4 | 240 | 89.2 | 0.2967 | 87 | 127 | 69.2 | Active | 81.2 | 301 | 
2 | N=C(N)NCCC[C@H](NC(=O)[C@H](CCC(N)=O)NC(=O)[C@@H]1CCCN1C(=O)[C@H](CCC(N)=O)NC(=O)[C@H](Cc1ccccc1)NC(=O)CNC(=O)[C@@H](CO)NC(=O)[C@@H](N)Cc1ccc(O)cc1)C(=O)N[C@@H](Cc1ccccc1)C(N)=O | 118 | 63 | 1470 | 97.1 | 0.6062 | 254 | 563 | 82.3 | inactive | 84.9 | 3200 | EC50 ([6]; read-out: pEC50 (converted)): 245 nM
3 | C[C@@H](NC(=O)[C@@H](N)Cc1ccc(O)cc1)C(=O)NCC(=O)N[C@@H](Cc1ccccc1)C(=O)N[C@H](C)C(=O)N1CCC[C@H]1C(=O)N[C@@H](CCC(N)=O)C(=O)N[C@@H](CCCNC(=N)N)C(=O)N[C@@H](Cc1ccccc1)C(N)=O (H-Y[dA]GF[dA]PQRF-NH2) | 810 | 45.9 |  | 85.6 | 0.3361 | 5010 | 249 |  | Active | 85.3 |  | Emax [12]: 15.1%; EC50 (Mu-type opioid receptor [7]; read-out: pEC50 (converted)): 245 nM
4 | CC(C)C[C@@H](NC(=O)[C@H](Cc1ccccc1)NC(=O)CNC(=O)[C@@H](C)NC(=O)[C@@H](N)Cc1ccc(O)cc1)C(=O)N1CCC[C@H]1C(=O)N[C@@H](CCC(N)=O)C(=O)N[C@@H](CCCNC(=N)N)C(=O)N[C@@H](Cc1ccccc1)C(N)=O (H-Y[dA]GF[dL]PQRF-NH2) | 56.9 |  |  | 86.3 | 0.4367 | 651 | 583 |  | Active | 86.4 |  | Emax [2]: 37.2%; Emax [12]: 30.7%
5 | C[C@@H](NC(=O)[C@@H](N)Cc1ccc(O)cc1)C(=O)NCC(=O)N(C)[C@@H](Cc1ccccc1)C(=O)N[C@@H](CCC(N)=O)C(=O)N1CCC[C@H]1C(=O)N[C@@H](CCC(N)=O)C(=O)N[C@@H](CCCNC(=N)N)C(=O)N[C@@H](Cc1ccccc1)C(N)=O (H-Y[dA]G[NMeF]QPQRF-NH2) | 157 | 54.5 | 31 | 91.6 | 0.3862 | 272 | 20.1 | 67.7 | Active | 84.9 | 289 | 
6 | CSCC[C@@H](NC(=O)[C@@H](N)Cc1ccc(O)cc1)C(=O)NCC(=O)N[C@@H](Cc1ccccc1)C(=O)N[C@@H](CCC(N)=O)C(=O)N1CCC[C@H]1C(=O)N[C@@H](CCC(N)=O)C(=O)N[C@@H](CCCNC(=N)N)C(=O)N[C@@H](Cc1ccccc1)C(N)=O | 114 | 57.9 | 1260 | 89.4 | 0.0314 | 41.3 | 424 | 73.5 | inactive | 84.7 | 661 | 
7 | C[C@@H](NC(=O)[C@@H](N)Cc1ccc(O)cc1)C(=O)NCC(=O)N[C@@H](Cc1ccccc1)C(=O)N[C@@H](CCC(N)=O)C(=O)N1CCC[C@H]1C(=O)N[C@@H](CCC(N)=O)C(=O)N[C@@H](CCCNC(=N)N)C(=O)N[C@@H](Cc1ccccc1)C(N)=O (H-Y[dA]GFQPQRF-NH2) | 587 | 58.4 | 564 | 92.4 | 0.533 | 185 | 308 | 59.9 | Active | 82.2 | 591 | ED50 (Mus musculus [13]): 120 pmol; ED50 (Mus musculus [14]): 1140 pmol; ED50 (Mus musculus [15]): 0.39 nmol
8 | CN1CC[C@]23c4c5ccc(O)c4O[C@H]2[C@@H](O)C=C[C@H]3[C@H]1C5 [MORPHINE] |  |  |  |  |  |  |  |  |  |  |  | Activity (Mus musculus [16]): Active; Activity (Mus musculus [17]): inactive; ED50 (Mus musculus [15]): 1.02 nmol
9 | CC(C)C[C@H](NC(=O)[C@H](Cc1ccccc1)NC(=O)CNC(=O)[C@@H](C)NC(=O)[C@@H](N)Cc1ccc(O)cc1)C(=O)N1CCC[C@H]1C(=O)N[C@@H](CCC(N)=O)C(=O)N[C@@H](CCCNC(=N)N)C(=O)N[C@@H](Cc1ccccc1)C(N)=O (H-Y[dA]GFLPQRF-NH2) | 49.3 | 57.3 | 120 | 98.9 | 0.1865 | 259 | 250 | 68.4 | Active | 79.1 | 54.4 | EC50 ([11]; read-out: pEC50 (converted)): 53.7 nM
10 | C[C@@H](NC(=O)[C@@H](N)Cc1ccc(O)cc1)C(=O)NCC(=O)N[C@@H](Cc1ccccc1)C(=O)NCC(=O)N1CCC[C@H]1C(=O)N[C@@H](CCC(N)=O)C(=O)N[C@@H](CCCNC(=N)N)C(=O)N[C@@H](Cc1ccccc1)C(N)=O (H-Y[dA]GFGPQRF-NH2) | 898 | 56.2 | 1630 | 80.4 | 0.4172 | 185 | 28.4 | 66.8 | Active | 75.7 | 881 | 
11 | CSCC[C@@H](NC(=O)[C@H](Cc1ccccc1)NC(=O)CNC(=O)[C@@H](C)NC(=O)[C@@H](N)Cc1ccc(O)cc1)C(=O)N1CCC[C@H]1C(=O)N[C@@H](CCC(N)=O)C(=O)N[C@@H](CCCNC(=N)N)C(=O)N[C@@H](Cc1ccccc1)C(N)=O (H-Y[dA]GF[dM]PQRF-NH2) | 120 | 70.2 | 2460 | 89.7 | 0.3986 | 318 | 409 |  | Active | 78.4 |  | Emax [12]: 26.6%
12 | CN[C@@H](Cc1ccc(O)cc1)C(=O)N[C@H](C)C(=O)NCC(=O)N[C@@H](Cc1ccccc1)C(=O)N[C@@H](CCC(N)=O)C(=O)N1CCC[C@H]1C(=O)N[C@@H](CCC(N)=O)C(=O)N[C@@H](CCCNC(=N)N)C(=O)N[C@@H](Cc1ccccc1)C(N)=O (H-[NMeY][dA]GFQPQRF-NH2) |  | 49.5 | 2590 | 86.7 | 1.298 | 132 | 196 | 72.4 | Active |  | 928 | Emax [18]: 70%
